Test results as given in ChEMBL document CHEMBL4190269, “Design, synthesis and biological evaluation of novel 6-substituted pyrrolo [3,2-d] pyrimidine analogues as antifolate antitumor agents” (2017).
Calls of active or inactive are those of the source. The rule behind the calls is not given here.

Tests used:
HCT-116 = test: Antiproliferative activity against human HCT116 cells after 48 hrs by MTS assay; assay type: functional; conditions: HCT-116, 48 h
HT-29 = test: Antiproliferative activity against human HT-29 cells after 48 hrs by MTS assay; assay type: functional; conditions: HT-29, 48 h
Method in brief: (§1)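 Cells in RPMI-1640 or DMEM with 10% FBS, 37 °C, 5% CO2. Exponentially growing cells seeded at 5 × 10^3 per well and grown 12 h. Compounds added at 10 nM to 100 μM for 48 h. MTS reagent added for 3 h, then OD read at 490 nm. 0.1% DMSO as control. Mean viability from three independent experiments.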

HeLa = test: Antiproliferative activity against human HeLa cells after 48 hrs by MTS assay; assay type: functional; method in brief: as §1
HL-60 [1] = test: Antiproliferative activity against human HL60 cells after 48 hrs by MTS assay; assay type: functional; conditions: HL-60, 48 h; method in brief: as §1
A549 [2] = test: Antiproliferative activity against human A549 cells after 48 hrs by MTS assay; assay type: functional; conditions: A549, 48 h; method in brief: as §1
NCI-H1299 = test: Antiproliferative activity against human NCI-H1299 cells after 48 hrs by MTS assay; assay type: functional; conditions: NCI-H1299, 48 h; method in brief: as §1
HL-60 [3] = test: Antiproliferative activity against human HL60 cells up to 1000 uM after 48 hrs in presence of excess of adenosine and AICA by MTS assay; assay type: functional, cell-based
[4] = target: T1, Dihydrofolate reductase (Homo sapiens) (UniProt P00374); test: Inhibition of recombinant human DHFR at 100 uM using dihydrofolate as substrate in presence of NADPH by spectrophotometric method relative to control
T1 sequence (whole entry): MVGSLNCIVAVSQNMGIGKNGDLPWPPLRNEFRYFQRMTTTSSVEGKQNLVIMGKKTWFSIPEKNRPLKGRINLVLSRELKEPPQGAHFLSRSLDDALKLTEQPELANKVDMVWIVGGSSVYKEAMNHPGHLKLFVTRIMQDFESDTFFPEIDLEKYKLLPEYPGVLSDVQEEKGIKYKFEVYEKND
Method in brief: (§2)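 Recombinant human DHFR assayed with 0.1 mM dihydrofolate, 0.3 mM NADPH and 100 mM KCl, pH 7.5, 32 °C. Reaction started by adding enzyme and followed as OD change at 340 nm. Percent inhibition recorded at 1, 10 and 100 μM.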

HL-60 [5] = test: Antiproliferative activity against human HL60 cells up to 1000 uM after 48 hrs in presence of excess of thymidine by MTS assay; assay type: functional, cell-based
[6] = target: T1, Dihydrofolate reductase (Homo sapiens); test: Inhibition of recombinant human DHFR at 1 to 10 uM using dihydrofolate as substrate in presence of NADPH by spectrophotometric method; method in brief: as §2
A549 [7] = test: Cell cycle arrest in human A549 cells assessed as accumulation at G2 phase at 1 uM after 72 hrs by propidium iodide staining based flow cytometry (reference value: 7.8%); assay type: functional
Method in brief: (§3)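 A549 cells treated 72 h in RPMI1640 with 10% dFBS and 2 nM LCV. Washed twice in ice-cold PBS and fixed in 70% ethanol at 4 °C overnight. Stained ≥20 min at room temperature in the dark with 50 μg/mL PI and 100 μg/mL RNase. Phase percentages from 1 × 10^4 cells by flow cytometry. DMSO-treated cells as reference.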

A549 [8] = test: Cell cycle arrest in human A549 cells assessed as accumulation at G1 phase at 1 uM after 72 hrs by propidium iodide staining based flow cytometry (reference value: 40.9%); assay type: functional; method in brief: as §3
A549 [9] = test: Cell cycle arrest in human A549 cells assessed as accumulation at G2 phase at 10 uM after 72 hrs by propidium iodide staining based flow cytometry (reference value: 7.8%); assay type: functional; method in brief: as §3
A549 [10] = test: Cell cycle arrest in human A549 cells assessed as accumulation at S phase at 1 uM after 72 hrs by propidium iodide staining based flow cytometry (reference value: 51.3%); assay type: functional; method in brief: as §3
A549 [11] = test: Cell cycle arrest in human A549 cells assessed as accumulation at S phase at 10 uM after 72 hrs by propidium iodide staining based flow cytometry (reference value: 51.3%); assay type: functional; method in brief: as §3
A549 [12] = test: Induction of apoptosis in human A549 cells assessed as necrotic cells at 1 uM after 72 hrs by Annexin V-FITC/propidium iodide staining based flow cytometry (reference value: 3.58%); assay type: functional
Method in brief: (§4)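 A549 cells exposed 72 h in RPMI with 10% dFBS and 2 nM LCV, with an untreated control. Harvested by trypsinization and washed twice in cold PBS. Stained with annexin V-FITC/PI and ≥1 × 10^4 cells analyzed by flow cytometry. Quadrants: LR early apoptosis, UR late apoptosis/necrosis, UL dead, LL viable.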

A549 [13] = test: Induction of apoptosis in human A549 cells assessed as early apoptotic cells at 10 uM after 72 hrs by Annexin V-FITC/propidium iodide staining based flow cytometry (reference value: 0.32%); assay type: functional; method in brief: as §4
A549 [14] = test: Induction of apoptosis in human A549 cells assessed as live cells at 1 uM after 72 hrs by Annexin V-FITC/propidium iodide staining based flow cytometry (reference value: 94.86%); assay type: functional; method in brief: as §4
A549 [15] = test: Inhibition of colony formation in human A549 cells at 20 uM treated for 48 hrs followed by compound washout measured after 8 days by Giemsa staining based assay; assay type: functional, cell-based
Method in brief: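 About 100 A549 cells per well plated and kept 24 h in RPMI with 10% dFBS and 2 nM LCV at 37 °C, 5% CO2. Compound at 0-20 μM added for 48 h, then medium replaced with drug-free medium for 8 days. Colonies fixed in methanol 30 min, Giemsa-stained 30 min, then counted.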

A549 [16] = test: Induction of apoptosis in human A549 cells assessed as late apoptotic cells at 1 uM after 72 hrs by Annexin V-FITC/propidium iodide staining based flow cytometry (reference value: 1.24%); assay type: functional; method in brief: as §4
A549 [17] = test: Induction of apoptosis in human A549 cells assessed as early apoptotic cells at 1 uM after 72 hrs by Annexin V-FITC/propidium iodide staining based flow cytometry (reference value: 0.32%); assay type: functional; method in brief: as §4
A549 [18] = test: Induction of apoptosis in human A549 cells assessed as late apoptotic cells at 10 uM after 72 hrs by Annexin V-FITC/propidium iodide staining based flow cytometry (reference value: 1.24%); assay type: functional; method in brief: as §4
A549 [19] = test: Induction of apoptosis in human A549 cells assessed as necrotic cells at 10 uM after 72 hrs by Annexin V-FITC/propidium iodide staining based flow cytometry (reference value: 3.58%); assay type: functional; method in brief: as §4
A549 [20] = test: Induction of apoptosis in human A549 cells assessed as live cells at 10 uM after 72 hrs by Annexin V-FITC/propidium iodide staining based flow cytometry (reference value: 94.86%); assay type: functional; method in brief: as §4
A549 [21] = test: Cell cycle arrest in human A549 cells assessed as accumulation at G1 phase at 10 uM after 72 hrs by propidium iodide staining based flow cytometry (reference value: 40.9%); assay type: functional; method in brief: as §3

Structure (SMILES) | GI50 (HCT-116) | GI50 (HT-29) | GI50 (HeLa) | GI50 (HL-60 [1]) | GI50 (A549 [2]) | GI50 (NCI-H1299) | also measured
C=CCn1c(CNc2ccc(C(=O)N[C@@H](CCC(=O)O)C(=O)O)cc2)cc2nc(N)[nH]c(=O)c21 | > 100 µM | 98.5 µM | 82.7 µM | 15.5 µM | 57.3 µM | 68.4 µM | 
C#CCN(Cc1cc2nc(N)[nH]c(=O)c2[nH]1)c1ccc(C(=O)N[C@@H](CCC(=O)O)C(=O)O)cc1 | > 100 µM | > 100 µM | > 100 µM | > 100 µM | > 100 µM | > 100 µM | 
Nc1nc2c(I)c(CNc3ccc(C(=O)N[C@@H](CCC(=O)O)C(=O)O)cc3)[nH]c2c(=O)[nH]1 | > 100 µM | > 100 µM | > 100 µM | 54.2 µM | > 100 µM | > 100 µM | 
Nc1nc2cc(CNc3ccc(C(=O)N[C@@H](CCC(=O)O)C(=O)O)cc3)[nH]c2c(=O)[nH]1 | > 100 µM | > 100 µM | 85.1 µM | 47.4 µM | 79 µM | 73.1 µM | 
Nc1nc2cc(CCc3ccc(C(=O)N[C@@H](CCC(=O)O)C(=O)O)cc3)[nH]c2c(=O)[nH]1 | 54.6 µM | 99.1 µM | 73.1 µM | 8.92 µM | 0.73 µM | 1.72 µM | Activity (HL-60 [3]): Active; inhibition [4]: 66.7%; Activity (HL-60 [5]): Active; inhibition [6]: Active; Activity (A549 [7]): 15%; Activity (A549 [8]): 33.7%; Activity (A549 [9]): 19.4%; Activity (A549 [10]): 51.3%; Activity (A549 [11]): 45.6%; Activity (A549 [12]): 4.46%; Activity (A549 [13]): 4.4%; Activity (A549 [14]): 94.08%; inhibition (A549 [15]): Active; Activity (A549 [16]): 1.07%; Activity (A549 [17]): 0.39%; Activity (A549 [18]): 3.21%; Activity (A549 [19]): 3.56%; Activity (A549 [20]): 88.02%; Activity (A549 [21]): 35%
CN(Cc1cnc2nc(N)nc(N)c2n1)c1ccc(C(=O)N[C@@H](CCC(=O)O)C(=O)O)cc1 [METHOTREXATE] | 0.13 µM | > 100 µM | > 100 µM | 0.038 µM | 0.014 µM | 0.072 µM | Activity (A549 [7]): 0%; Activity (A549 [8]): 62%; Activity (A549 [10]): 38%
CN(Cc1cc2nc(N)[nH]c(=O)c2[nH]1)c1ccc(C(=O)N[C@@H](CCC(=O)O)C(=O)O)cc1 | > 100 µM | > 100 µM | > 100 µM | > 100 µM | > 100 µM | > 100 µM | 
Nc1nc2c(Br)c(CNc3ccc(C(=O)N[C@@H](CCC(=O)O)C(=O)O)cc3)[nH]c2c(=O)[nH]1 | > 100 µM | > 100 µM | > 100 µM | 40.1 µM | 83 µM | > 100 µM | 
Cn1c(CNc2ccc(C(=O)N[C@@H](CCC(=O)O)C(=O)O)cc2)cc2nc(N)[nH]c(=O)c21 | > 100 µM | > 100 µM | 94.4 µM | 13.5 µM | 46 µM | 51.3 µM | 
CCN(Cc1cc2nc(N)[nH]c(=O)c2[nH]1)c1ccc(C(=O)N[C@@H](CCC(=O)O)C(=O)O)cc1 | > 100 µM | > 100 µM | > 100 µM | > 100 µM | > 100 µM | > 100 µM | 
